Experiment [1] has as its target T1, Inosine-5'-monophosphate dehydrogenase 2 (Homo sapiens, UniProt P12268). Description: Inhibition of human inosine monophosphate dehydrogenase IMPDH II. The procedure, abridged: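 Human type II IMPDH expressed in and purified from E. coli, used at 40 nM. Buffer: 0.1 M Tris, 0.1 M KCl, 3 mM EDTA, pH 8.0, with 400 µM IMP and 2 mM DTT. Compounds were added from DMSO to a final 2.5% DMSO. NAD (400 µM final) started the reaction. After 2 h at 25°C, NADH was read at 340 nm. IC50 came from a four-parameter logistic fit.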

The test system of the next experiment is CCRF-CEM. Description: Inhibitory activity against CEM cell proliferation. Particulars: Homo sapiens. It counts as functional, cell-based.
Experiment [2] has as its target T2, Inosine-5'-monophosphate dehydrogenase 1 (Homo sapiens, UniProt P20839). The experiment in a line: Ratio of IC50(Type I) to IC50(Type II).
Target sequence in this assay (P20839 2-514 limits assumed): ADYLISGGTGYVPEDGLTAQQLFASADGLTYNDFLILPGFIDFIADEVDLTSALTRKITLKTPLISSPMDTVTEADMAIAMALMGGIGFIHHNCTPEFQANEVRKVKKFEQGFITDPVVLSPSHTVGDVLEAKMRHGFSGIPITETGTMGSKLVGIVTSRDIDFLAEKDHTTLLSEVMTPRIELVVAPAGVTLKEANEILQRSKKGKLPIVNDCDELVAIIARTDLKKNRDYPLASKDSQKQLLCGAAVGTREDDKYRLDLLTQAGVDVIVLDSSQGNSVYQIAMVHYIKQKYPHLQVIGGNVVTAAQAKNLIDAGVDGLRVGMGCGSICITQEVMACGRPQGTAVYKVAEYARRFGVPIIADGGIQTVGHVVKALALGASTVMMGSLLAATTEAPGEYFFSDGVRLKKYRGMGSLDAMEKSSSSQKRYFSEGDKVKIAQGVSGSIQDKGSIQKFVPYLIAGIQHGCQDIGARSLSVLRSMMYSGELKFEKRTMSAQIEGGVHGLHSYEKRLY
Experiment [3] deals with T1, Inosine-5'-monophosphate dehydrogenase 2. The experiment in a line: Inhibitory activity against IMPDH II with respect to IMP and NAD.
Experiment [4] has as its target T2, Inosine-5'-monophosphate dehydrogenase 1. The experiment in a line: Inhibitory activity against inosine monophosphate dehydrogenase IMPDH type I.
Target sequence in this assay (P20839 whole entry): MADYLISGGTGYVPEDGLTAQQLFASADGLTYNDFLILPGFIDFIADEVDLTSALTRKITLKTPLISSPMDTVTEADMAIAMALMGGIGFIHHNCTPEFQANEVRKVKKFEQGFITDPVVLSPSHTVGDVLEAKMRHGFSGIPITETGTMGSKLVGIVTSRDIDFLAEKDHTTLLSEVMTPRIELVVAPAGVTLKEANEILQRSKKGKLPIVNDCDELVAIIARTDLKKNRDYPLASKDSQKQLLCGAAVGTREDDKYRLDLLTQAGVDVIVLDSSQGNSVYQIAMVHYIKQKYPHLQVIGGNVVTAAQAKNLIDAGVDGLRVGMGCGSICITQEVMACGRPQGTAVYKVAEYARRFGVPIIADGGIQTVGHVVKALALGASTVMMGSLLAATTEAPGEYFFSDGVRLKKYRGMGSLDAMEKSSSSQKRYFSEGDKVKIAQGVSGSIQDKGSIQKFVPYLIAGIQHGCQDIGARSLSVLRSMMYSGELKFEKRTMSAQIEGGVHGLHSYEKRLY

`COc1cc2nc(-c3cccc(Br)c3)cc(O)c2cc1-c1cnco1` registered an IC50 in experiment [1] of 22 nM.
In experiment [1], `COc1cc2nc(Cc3ccccc3)cc(O)c2cc1-c1cnco1` showed a 50% inhibitory concentration (IC50) of 180 nM.
With `COc1cc2nc(-c3ccccc3)cc(O)c2cc1-c1cnco1`, the IC50 turned out to be 690 nM in the experiment on CCRF-CEM, 8 nM in experiment [1] and 99 nM in experiment [4]. For the same compound, the Ratio in experiment [2] was 12. For the same compound, the Ki in experiment [3] is 7 nM.
Regarding `COc1cc2nc(-c3ccoc3)cc(O)c2cc1-c1cnco1`, in experiment [1], the IC50 is 32 nM.
The same measure, in the same setting: to `COc1cc2nc(-c3ccc(Br)cc3)cc(O)c2cc1-c1cnco1` belongs 5 nM; to `COc1cc2nc(-c3cccc(S(C)(=O)=O)c3)cc(O)c2cc1-c1cnco1`, 160 nM; to `CNc1cc(O)c2cc(-c3cnco3)c(OC)cc2n1`, 220 nM.
Still for that read-out and setting: then `COc1cc2nccc(O)c2cc1-c1cnco1`, with 300 nM; and `COc1cc2nc(C)cc(O)c2cc1-c1cnco1`, with 110 nM; and `COc1cc2nc(-c3ccc(O)cc3)cc(O)c2cc1-c1cnco1`, with 43 nM.
Regarding `COc1ccc(-c2cc(O)c3cc(-c4cnco4)c(OC)cc3n2)cc1`, the half-maximal inhibitory concentration (IC50) is 370 nM in the experiment with CCRF-CEM, below 5 nM in experiment [1] and 90 nM in experiment [4]. Moreover, in experiment [2], the Ratio was above 18.
The matching figures for `COc1cc2nc(-c3ccc(C)c(C)c3)cc(O)c2cc1-c1cnco1`: 410 nM, below 5 nM, 83 nM and above 17.
As for `COc1cc2nc(-c3ccc(C)cc3)cc(O)c2cc1-c1cnco1`, the IC50 in the experiment on CCRF-CEM is 560 nM; in experiment [1], below 5 nM; in experiment [4], 46 nM. The Ratio in experiment [2] is above 9.
For `COc1cc2nc(-c3ccccn3)cc(O)c2cc1-c1cnco1`, half-maximal inhibition in experiment [1] (IC50) required 43 nM.
Still for that read-out and setting: to `COc1cc2nc(-c3ccc(C)c(Br)c3)cc(O)c2cc1-c1cnco1` belongs 19 nM.
Same read-out and setting: then `COc1cc2nc(-c3cc(C)ccc3C)cc(O)c2cc1-c1cnco1`, with 29 nM; and `COc1cc2nc(-c3ccccc3)c(C)c(O)c2cc1-c1cnco1`, with 65 nM.
As for `COc1cc2nc(-c3ccsc3)cc(O)c2cc1-c1cnco1`, the IC50 in the experiment with CCRF-CEM turned out to be 340 nM; in experiment [1] it was 9 nM; in experiment [4], 55 nM. For the same compound, the Ratio in experiment [2] came out at 6.
With `COc1cc(NC(=O)Nc2cccc(C)c2)ccc1-c1cnco1`, the IC50 was found to be 320 nM with CCRF-CEM and 55 nM in experiment [4]. Also, the Ratio in experiment [2] amounted to 2.9.
`COc1cc2nc(-c3cccnc3)cc(O)c2cc1-c1cnco1` had an IC50 in experiment [1] of 70 nM.
In experiment [1], `COc1cc2nc(-c3cccc(O)c3)cc(O)c2cc1-c1cnco1` displayed a half-inhibitory concentration (IC50) of 18 nM.
On to `COc1c(C)c2c(c(O)c1C/C=C(\C)CCC(=O)O)C(=O)OC2` [MYCOPHENOLIC ACID], for which, in experiment [4], half-maximal inhibition (IC50) was put at 55 nM.
For `COc1cc2nc(-c3cscn3)cc(O)c2cc1-c1cnco1`, 34 nM corresponded to half-maximal inhibition in experiment [1] (IC50).
In experiment [1], `COc1cc2nc(-c3ccc(C(=O)O)cc3)cc(O)c2cc1-c1cnco1` gave an IC50 above 1000 nM.
The same measure, in the same setting: then `COc1cc2nc(-c3ccccc3C)cc(O)c2cc1-c1cnco1`, with 65 nM.
Take `COc1cc2nc(-c3cccc(C)c3)cc(O)c2cc1-c1cnco1`: the IC50 was 1100 nM in the experiment with CCRF-CEM, 5 nM in experiment [1] and 150 nM in experiment [4]. Also, the Ratio in experiment [2] turned out to be 30.
For the compound `COc1cc2nc(-c3cccs3)cc(O)c2cc1-c1cnco1`, in experiment [1], the IC50 came out at 63 nM.
`COc1cc2nc(-c3cccc(C(=O)O)c3)cc(O)c2cc1-c1cnco1` gave an IC50 in experiment [1] of 160 nM.
Same read-out and setting: to `COc1cc2nc(C(C)(C)C)cc(O)c2cc1-c1cnco1` belongs above 10000 nM; to `COc1cc2nc(N(C)C)cc(O)c2cc1-c1cnco1`, 200 nM; to `COc1cc2nc(-c3ccncc3)cc(O)c2cc1-c1cnco1`, 46 nM.
